mIAP inh = inhibitors of mouse IAP, primary screen, biochemical, luminescence, uHTS; intestinal alkaline phosphatase [Mus musculus]; purified mouse IAP, CDP-Star luminescence, 30 min; inhibition, % at 10 µM; 330,000 compounds, 0.2% hits; AID 2806, 2010;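 active means inhibition of at least 40% at 10 µM in the primary screen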;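 further: plate controls were DMSO with enzyme for no effect and no enzyme wells for full effect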
hIAP act = human IAP activators, primary screen, biochemical, luminescence, uHTS | purified human IAP, CDP-Star luminescence, 30 min; stronger effect = higher value; 1 = vehicle-only enzyme, 0 = enzyme-free background | activation factor at 10 µM | 330,000 compounds, 0.16% hits | AID 2524, 2010;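 active means activation factor of the enzyme at least 2-fold when tested at 20 µM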
Target sequence (P09923 whole entry, looked up): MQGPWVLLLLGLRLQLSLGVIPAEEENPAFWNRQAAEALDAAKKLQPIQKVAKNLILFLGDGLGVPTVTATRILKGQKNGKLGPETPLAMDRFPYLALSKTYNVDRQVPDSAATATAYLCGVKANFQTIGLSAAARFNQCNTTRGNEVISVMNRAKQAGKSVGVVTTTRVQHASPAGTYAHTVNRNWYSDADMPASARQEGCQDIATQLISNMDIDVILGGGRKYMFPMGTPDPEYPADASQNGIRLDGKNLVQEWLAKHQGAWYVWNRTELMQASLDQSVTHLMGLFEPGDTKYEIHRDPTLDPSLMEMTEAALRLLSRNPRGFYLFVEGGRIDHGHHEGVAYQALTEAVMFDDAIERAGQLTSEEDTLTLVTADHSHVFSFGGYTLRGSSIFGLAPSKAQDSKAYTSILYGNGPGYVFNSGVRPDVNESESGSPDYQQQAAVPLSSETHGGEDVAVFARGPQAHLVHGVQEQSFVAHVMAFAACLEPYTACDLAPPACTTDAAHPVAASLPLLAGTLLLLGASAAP
bIAP inhibitor = bovine intestinal alkaline phosphatase inhibitors, primary screen, selectivity assay for TNAP inhibitor project, biochemical, bovine IAP, CDP-star luminescence; 190,000 tested, under 10 active; alkaline phosphatase, intestinal [Bos taurus]; purified bovine IAP, 30 min; inhibition, % at 20 µM;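 active means over 50% inhibition of intestinal alkaline phosphatase at 20 µM in the single-dose screen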
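Assay system – bovine IAP enzyme · Quantity – bovine IAP at 1/65,000,000 final dilution · Detection – CDP-star luminescence signal · Times – 30 min reaction at room temperature · Also added – CDP-star substrate at 30 µM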
mIAP activ = activators of mouse IAP, primary screen, biochemical, luminescence, uHTS. activation factor at 10 µM. 330,000 compounds, 0.24% hits. intestinal alkaline phosphatase [Mus musculus]. muIAP, CDP-Star luminescence, 30 min; stronger effect = higher value; 1 = vehicle-only enzyme signal, 0 = enzyme-free wells;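 active means activation factor of at least 2 at 20 µM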
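Assay system: mouse IAP enzyme; Reagent: CDP-Star chemiluminescent phosphatase substrate; Compound: DMSO-dissolved test compounds; Incubation: 30 min, room temperature; Technique: luminescence from enzymatic CDP-Star hydrolysis; Controls: DMSO-only wells and no-enzyme negative control.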
bIAP act = bovine intestinal alkaline phosphatase activators, primary screen, biochemical, bovine IAP, CDP-star luminescence. alkaline phosphatase, intestinal [Bos taurus]. purified bovine IAP, 30 min; stronger effect = higher value; fold of DMSO-control signal, blank-subtracted. activation factor at 20 µM. 200,000 compounds, 0.17% hits;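 active means activation factor of 2 or more at 20 µM, a signal rise over negative controls twice the positive control's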
hIAP block = human IAP inhibitors, primary screen, biochemical, luminescence, uHTS; 330,000 compounds, 0.12% hits; inhibition, % at 10 µM; AID 2544, 2010; purified IAP, CDP-Star luminescence, 30 min;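 active means inhibition reaching a set limit with compound at 10 µM in the primary screen, cut at about 35% in these data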;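 further: plate controls were DMSO wells with enzyme for no effect and no-enzyme buffer wells for full effect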
hIAP act confirm = human IAP activators, confirmation, biochemical, luminescence, single concentration, uHTS hits | shares compounds with hIAP act | purified IAP, CDP-Star luminescence, 30 min; stronger effect = lower value | activation (%Activity, negative = activation), % at 8.3 µM | 880 compounds, 10% hits | AID 434926, 2010;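 active means at least twofold enzyme activation in any of six single-dose repeats, which the averaged readout prints as negative percent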
Numbers without * were called inactive; nt = no result given. Hits are enriched below; roughly 0.77% of the tested compounds scored in any of these assays.

SMILES	mIAP inh	hIAP act	bIAP inhibitor	mIAP activ	bIAP act	hIAP block	hIAP act confirm
CN(CCCC(=O)O)c1ccc(N=Nc2ccc([N+](=O)[O-])cc2)cc1	37.8	0.527	nt	0.622	nt	47.3*	23.7
Cc1ccc(NS(=O)(=O)c2ccc(-c3cnc(C4CC4)o3)cc2)cc1	1.4	0.631	nt	0.986	nt	36.9*	-4.8
O=C(NCCCN1CCOCC1)C(=O)N/N=C/c1ccccc1Cl	5.2	0.863	nt	0.948	nt	13.7	nt
Cc1cc(OCC(=O)N2CCN(c3ccccc3)CC2)c2c(C)cc(=O)oc2c1	6.6	0.614	nt	0.934	nt	38.6*	2.6
C1CCC(Nc2nc3nonc3nc2N2CCSCC2)C1	-2.6	0.634	-9.2	1.03	1.1	36.6*	-2.6
O=C(CNC(=O)c1ccccc1)N=Nc1c(O)[nH]c2ccc(Br)cc12	2.0	1.58	nt	0.98	nt	-57.9	nt
CCN(CC(=O)Nc1ccccc1SC)Cc1nc2ccccc2c(=O)[nH]1	2.9	1.39	nt	0.971	nt	-39.2	nt
CC(=O)Nc1ccc(S(=O)(=O)N(C)CC(=O)NNC(=O)Cc2nc3ccccc3n2C)cc1	-6.4	2.3*	nt	1.06	nt	-130.4	-50.4
O=C1C=C(N2CCOCC2)c2ccccc2C1=O	-3.8	0.554	nt	1.04	nt	44.6*	2.6
CSCCC(NC(=O)c1ccccc1Br)C(=O)NNC(=O)c1csc(N2CCOCC2)n1 (centres undefined)	5.8	2.1*	nt	0.942	nt	-110.4	-6.5
Cc1ccccc1N1CCN(C(=O)c2ccccc2NC(=O)/C=C\C(=O)O)CC1	-1.2	0.629	10.3	1.01	0.9	37.1*	5.3
COc1cc(OC)c(OC)cc1/C=N/n1c(-c2n[nH]c3c2CCC3)n[nH]c1=S	-8.0	2.07*	nt	1.08	nt	-107.4	-42.5
O=C(Nc1ccc(F)cc1)NC1(C(=O)NCc2ccco2)CCCCC1	-18.7	1.14	7.1	1.19	0.9	-14.1	nt
Cc1cc(NS(=O)(=O)c2ccc(Nc3nc(-c4ccc(C)c(C)c4)cs3)cc2)no1	1.1	0.99	nt	0.989	0.3	1.0	nt
CC(C)CCn1c(=O)c2sccc2n2c(CCCC(=O)N3CCC(N4CCCCC4)CC3)nnc12	2.1	1.21	nt	0.979	nt	-21.4	nt
C=CCn1c(CNS(=O)(=O)c2ccc(Cl)cc2)n[nH]c1=S	16.5	0.585	nt	0.835	nt	41.5*	-26.4
CC(CN1CCC(n2nccc2NC(=O)CCCc2ccccc2)CC1)c1ccccc1 (centres undefined)	-78.9	2.04*	nt	1.79	nt	-103.9	-90.9
O=c1[nH]c(/C=C/c2ccc(OC(F)F)cc2)nc2c1cnn2-c1ccccc1	7.7	1.19	12.4	0.923	0.9	-19.4	nt
COC(=O)c1[nH]c2ccccc2c1NC(=O)CNC1CCCCC1	3.8	0.47	3.9	0.962	1	53.0*	-31.7
CC[C@]12c3[nH]c4ccc(OC)cc4c3CCN1C(=O)C(CC(=O)NCc1ccc(OC)c(OC)c1)C[C@@H]2C(=O)N1CCN(C(=O)C2CC2)CC1 (some centres undefined)	-14.0	nt	nt	1.17	nt	nt	nt
Cc1cccc(CC(Cc2nc3ccccc3[nH]2)c2nc3ccccc3[nH]2)c1 (centres undefined)	-41.3	2.4*	-331.9	1.41	4.3*	-139.5	30.1
O=C(NCCc1ccc(Cl)cc1)c1ccc2[nH]c(=O)c(=O)[nH]c2c1	-5.7	2*	nt	1.06	nt	-100.2	-38.0
CCN(CC)C(=O)COc1ccc(/C(C)=N/Nc2ncc(Cl)cc2Cl)cc1	5.5	0.919	nt	0.945	nt	8.1	nt
Cc1ccc(S(=O)(=O)N2CCN(CC(=O)Nc3ccc4c(c3)CCC4)CC2)cc1C	-18.8	1.09	-2.5	1.19	1	-9.2	nt
COC(=O)N=Nc1c(O)[nH]c2ccc(Br)cc12	9.2	0.563	nt	0.908	nt	43.7*	-36.9
SMILES	mIAP inh	hIAP act	bIAP inhibitor	mIAP activ	bIAP act	hIAP block	hIAP act confirm
COc1ccc(-n2cc(CNCCc3nc(C)cc(C)n3)c(-c3ccccc3Cl)n2)cc1	-5.0	0.958	-20.5	1.05	1.2	4.2	nt
FC(F)Oc1ccc(NC(=S)NNc2ccnc3cc(Cl)ccc23)cc1	7.4	0.897	-2.2	0.926	1	10.3	nt
Cc1cc(Cn2nc(C(=O)NCc3cccs3)cc2-c2ccccc2)on1	-2.8	1.03	nt	1.03	nt	-2.8	nt
c1ccc(COc2ccc(Nc3ncnc4nc[nH]c34)cc2)cc1	-9.3	2.44*	-26.0	1.09	1.3	-144.2	-22.5
COc1cc(/C=C2\SC(=S)N(NC(=O)c3ccc(O)c(OC)c3)C2=O)ccc1O	26.4	0.543	nt	0.736	nt	45.7*	-49.6
Cc1nn(C)cc1S(=O)(=O)Nc1ccc(F)c(F)c1	-10.6	0.906	nt	1.11	nt	9.4	nt
CCOC(=O)c1cc(-c2ccccc2)n(CC(=O)Nc2ccc(OCC)cc2)c1C	-33.8	0.978	16.6	1.34	0.8	2.2	nt
CSc1ccc(S(=O)(=O)NCC(=O)OCC(=O)NCc2cccs2)cc1[N+](=O)[O-]	0.2	1.07	nt	0.998	nt	-7.4	nt
Cc1ccc(NC(=O)C(Cc2ccccc2)NC(=O)OCc2ccccc2)cc1C (centres undefined)	-110.7	1.07	-3.2	2.11*	1	-7.0	nt
CCCCC(=O)NC(=S)Nc1ccccc1C(=O)Nc1ccccc1	4.7	1.01	3.5	0.953	1	-1.2	nt
Cc1ccccc1CNC(=O)c1ccccc1N	0.5	0.641	10.2	0.995	0.9	35.9*	37.2
CC1=C/C(=C\C=C(C#N)C#N)N(C)c2ccccc21	24.3	0.638	nt	0.757	nt	36.2*	4.2
CC(NC(=O)COc1ccc(Br)cc1)C1CCCO1 (centres undefined)	-2.2	0.964	nt	1.02	nt	3.6	nt
O=C(Nc1cccc(-c2cccc(F)c2)c1)C1CCN(C2CCOCC2)CC1	-94.0	2.85*	nt	1.94	nt	-185.2	1.7
CC(C)c1ccc(NC(=O)NC2(C(=O)NCc3cccnc3)CCCCC2)cc1	-52.7	1.72	nt	1.53	nt	-72.3	nt
CCn1nc(NS(=O)(=O)c2ccccc2)c2cc3ccc(C)cc3nc21	3.4	0.614	nt	0.966	nt	38.6*	-0.9
CCc1nc(SCc2ccc(OCC(C)C)cc2)n[nH]1	8.2	1.58	nt	0.918	nt	-58.0	nt
